Measured values reported in ChEMBL document CHEMBL1795244, “Preliminary evaluation of a 3H imidazoquinoline library as dual TLR7/TLR8 antagonists” (Bioorg Med Chem, 2011).
pIC50: −log10 of the molar value. Calls of active or inactive are those of the source. The rule behind the calls is not given here.

Key:
Toll-like receptor 7 [1] = target: T1, Toll-like receptor 7 (Homo sapiens, UniProt Q9NYK1); assay: Antagonist activity at TLR7 expressed in HEK293 cells co-transfected with NF-kappaB/sAP gene assessed as inhibition of 1 ug/ml of gardiquimod-induced NF-kappaB activation by reporter gene assay; assay type: functional, cell-based
T1 sequence (Q9NYK1 whole entry): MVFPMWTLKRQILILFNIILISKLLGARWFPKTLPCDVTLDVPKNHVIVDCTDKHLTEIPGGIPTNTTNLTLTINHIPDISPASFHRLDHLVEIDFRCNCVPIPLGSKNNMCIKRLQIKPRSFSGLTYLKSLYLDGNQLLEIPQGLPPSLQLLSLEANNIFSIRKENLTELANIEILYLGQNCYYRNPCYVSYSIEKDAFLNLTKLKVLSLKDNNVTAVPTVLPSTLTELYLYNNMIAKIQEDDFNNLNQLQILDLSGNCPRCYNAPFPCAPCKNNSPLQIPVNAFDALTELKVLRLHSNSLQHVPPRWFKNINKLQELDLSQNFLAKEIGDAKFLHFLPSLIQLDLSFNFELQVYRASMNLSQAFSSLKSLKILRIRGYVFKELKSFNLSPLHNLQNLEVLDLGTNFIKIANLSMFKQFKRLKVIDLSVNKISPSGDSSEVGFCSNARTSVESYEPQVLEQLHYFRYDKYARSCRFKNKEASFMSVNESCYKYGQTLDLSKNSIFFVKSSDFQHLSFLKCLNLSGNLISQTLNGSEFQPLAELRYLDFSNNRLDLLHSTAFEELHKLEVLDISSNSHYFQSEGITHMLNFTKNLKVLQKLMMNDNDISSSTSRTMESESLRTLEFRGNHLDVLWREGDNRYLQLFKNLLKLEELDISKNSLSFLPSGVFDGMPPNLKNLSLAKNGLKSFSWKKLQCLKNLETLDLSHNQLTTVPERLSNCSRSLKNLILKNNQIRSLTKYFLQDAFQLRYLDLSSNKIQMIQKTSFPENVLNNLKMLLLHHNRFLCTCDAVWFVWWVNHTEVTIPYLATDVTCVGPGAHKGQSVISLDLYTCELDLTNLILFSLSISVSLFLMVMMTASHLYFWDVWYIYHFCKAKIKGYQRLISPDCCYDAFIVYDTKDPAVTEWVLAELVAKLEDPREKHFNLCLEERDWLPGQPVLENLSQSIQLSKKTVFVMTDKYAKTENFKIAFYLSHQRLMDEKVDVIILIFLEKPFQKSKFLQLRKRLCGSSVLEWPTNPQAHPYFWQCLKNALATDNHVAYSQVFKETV
Outline: (§1)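 HEK-Blue-7 cells (HEK293 stably carrying TLR7 plus NF-κB/AP-1-driven secreted alkaline phosphatase), kept in selection medium with zeocin and normocin. Seeded at ~10⁵ cells/mL and grown to confluency, then stimulated with gardiquimod 1 μg/mL while serially diluted compounds were added at the same time (highest 250 μM). Incubated overnight; supernatant sAP read with chromogen at 620 nm; duplicates or quadruplicates.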

[2] = target: T2, Toll-like receptor 7 (Homo sapiens) (UniProt Q9NYK1); assay: Antagonist activity at TLR7 expressed in HEK293 cells co-transfected with NF-kappaB/sAP gene assessed as inhibition of gardiquimod-induced NF-kappaB activation at 250 uM by reporter gene assay; assay type: functional, cell-based; outline: as §1
T2 sequence (whole entry): T1 sequence (Q9NYK1 whole entry)

Toll-like receptor 8 = target: T3, Toll-like receptor 8 (Homo sapiens, UniProt Q9NR97); assay: Antagonist activity at TLR8 expressed in HEK293 cells co-transfected with NF-kappaB/sAP gene assessed as inhibition of CL075-induced NF-kappaB activation by reporter gene assay; assay type: functional, cell-based
T3 sequence (Q9NR97 whole entry): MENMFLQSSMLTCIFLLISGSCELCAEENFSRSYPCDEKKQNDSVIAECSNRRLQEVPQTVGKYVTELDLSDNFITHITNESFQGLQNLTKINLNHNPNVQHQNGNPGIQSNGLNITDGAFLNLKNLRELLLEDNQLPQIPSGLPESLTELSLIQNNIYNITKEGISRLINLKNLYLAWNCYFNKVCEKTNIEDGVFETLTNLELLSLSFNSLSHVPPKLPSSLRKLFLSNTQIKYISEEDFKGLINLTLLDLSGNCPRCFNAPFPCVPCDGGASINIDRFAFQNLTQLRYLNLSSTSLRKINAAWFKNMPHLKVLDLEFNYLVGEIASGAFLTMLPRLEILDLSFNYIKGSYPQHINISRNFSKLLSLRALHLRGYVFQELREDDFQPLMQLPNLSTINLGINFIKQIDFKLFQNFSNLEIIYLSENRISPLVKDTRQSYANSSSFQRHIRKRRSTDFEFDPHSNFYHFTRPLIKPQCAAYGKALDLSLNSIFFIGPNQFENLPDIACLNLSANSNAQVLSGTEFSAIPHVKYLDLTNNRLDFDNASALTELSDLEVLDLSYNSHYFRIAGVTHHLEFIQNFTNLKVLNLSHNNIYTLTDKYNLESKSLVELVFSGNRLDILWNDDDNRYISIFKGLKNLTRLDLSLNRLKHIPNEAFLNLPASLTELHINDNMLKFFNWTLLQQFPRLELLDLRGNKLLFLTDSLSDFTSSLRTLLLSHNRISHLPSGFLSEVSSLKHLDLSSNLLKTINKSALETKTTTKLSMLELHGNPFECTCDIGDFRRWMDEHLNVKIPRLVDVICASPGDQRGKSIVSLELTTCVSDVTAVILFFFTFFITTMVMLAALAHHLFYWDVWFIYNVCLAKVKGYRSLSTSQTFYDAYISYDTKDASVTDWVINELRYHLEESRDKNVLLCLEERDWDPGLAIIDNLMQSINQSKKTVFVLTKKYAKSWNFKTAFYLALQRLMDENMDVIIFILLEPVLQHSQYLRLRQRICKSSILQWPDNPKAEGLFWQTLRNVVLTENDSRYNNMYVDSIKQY

[3] = target: Toll-like receptor 8 (Homo sapiens) (UniProt Q9NR97); assay: Antagonist activity at TLR8 expressed in HEK293 cells co-transfected with NF-kappaB/sAP gene assessed as inhibition of CL075-induced NF-kappaB activation at 250 uM by reporter gene assay
Toll-like receptor 7 [4] = target: T1, Toll-like receptor 7; assay: Antagonist activity at TLR7 expressed in HEK293 cells co-transfected with NF-kappaB/sAP gene assessed as inhibition of 250 ng/ml of gardiquimod-induced NF-kappaB activation by reporter gene assay

SMILES | pIC50 (Toll-like receptor 7 [1]) | inhibition [2] | pIC50 (Toll-like receptor 8) | inhibition [3] | pIC50 (Toll-like receptor 7 [4])
CCCCCCCCCc1nc2c3ccccc3ncc2n1CC(C)(C)O | 4.84 |  |  |  | 
C#CCn1c(CCCCCCCCC)nc2c3ccccc3ncc21 | 5.07 |  | 5.00 |  | 
C#CCn1c(-c2ccccc2)nc2c3ccccc3ncc21 | 4.83 |  | 4.86 |  | 
CCNCc1nc2c3ccccc3ncc2n1C | 4.52 |  |  |  | 
CC(C)(O)Cn1c(C2CCCCC2)nc2c3ccccc3ncc21 |  | inactive | 4.41 |  | 
CCNCc1nc2c3ccccc3[n+]([O-])cc2n1CC(C)(C)O |  | inactive | 4.33 |  | 
COc1ccc(Cn2c(-c3ccccc3)nc3c4ccccc4[n+](Cc4ccc(OC)cc4)cc32)cc1 | 5.55 |  | 5.34 |  | 6.09
CCCCCCCCCc1nc2c3ccccc3ncc2n1Cc1ccc(OC)cc1 | 4.71 |  |  |  | 
CCNCc1nc2c3ccccc3nc(NC(=O)c3ccccc3)c2n1CC(C)(C)O |  | inactive | 4.67 |  | 

Results, then the compound that gave them:

pIC50 (Toll-like receptor 7 [1]) | inhibition [2] | pIC50 (Toll-like receptor 8) | inhibition [3] | pIC50 (Toll-like receptor 7 [4]) | SMILES
 | inactive | 4.43 |  |  | OCCCn1c(-c2ccccc2)nc2c3ccccc3ncc21
 | inactive |  | inactive |  | COc1ccc(Cn2c(-c3ccccc3)nc3c4ccccc4ncc32)cc1
4.66 |  | 4.68 |  |  | C#CCn1c(C2CCCCC2)nc2c3ccccc3ncc21
4.66 |  | 4.59 |  |  | Cn1c(-c2ccccc2)nc2c3ccccc3ncc21
 | inactive | 4.42 |  |  | CC(C)(O)Cn1c(-c2ccccc2)nc2c3ccccc3ncc21
4.55 |  | 4.22 |  |  | CCNCc1nc2c3ccccc3ncc2n1Cc1ccc(OC)cc1
4.99 |  |  |  |  | CCCCCCCCCc1nc2c3ccccc3ncc2n1C
 | inactive |  | inactive |  | CCNCc1nc2c3ccccc3ncc2n1CCCO
4.58 |  | 4.55 |  |  | C#CCn1c(CNCC)nc2c3ccccc3ncc21
4.66 |  | 4.61 |  |  | Cn1c(C2CCCCC2)nc2c3ccccc3ncc21
4.70 |  | 4.40 |  |  | COc1ccc(Cn2c(C3CCCCC3)nc3c4ccccc4ncc32)cc1
 | inactive | 5.32 |  |  | CCCCCCCCCc1nc2c3ccccc3ncc2n1CCCO
 | inactive | 4.69 |  |  | OCCCn1c(C2CCCCC2)nc2c3ccccc3ncc21
